The values below come from ChEMBL document CHEMBL4627400, “Discovery of Dihydropyrrolo[1,2-a]pyrazin-3(4H)-one-Based Second-Generation GluN2C- and GluN2D-Selective Positive Allosteric Modulators (PAMs) of the N-Methyl-d-Aspartate (NMDA) Receptor” (J Med Chem, 2020).

≈ marks a conversion by molar mass, not a printed value.

A short description of data set [1]: Aqueous solubility of the compound at pH 7.4 after 30 mins by nephelometric analysis. The class given is physicochemical. The settings on record: buffer.
The nature of data set [2]: Protein binding in rat plasma at 1 uM measured after 60 mins by equilibrium dialysis based LC/MS/MS analysis. The settings on record: read-out: PPB (converted). Format: ADME, cell-free. For orientation: In equilibrium dialysis only unbound substance equilibrates across the membrane.
In data set [3] the target is Glutamate NMDA receptor; Grin1/Grin2c (Rattus norvegicus) (UniProt P35439+Q00961). Kind of data set: Positive allosteric modulation of recombinant rat GluN1a/GluN2C receptor expressed in Xenopus laevis oocytes assessed as increase in glycine/L-glutamate-induced channel current at 30 uM by two-electrode voltage clamp method relative to control. Format: cell-based. In a few lines: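 Oocytes expressing rat GluN1/GluN2C or GluN2D, held at −40 mV in HEPES-buffered Ba2+ solution, pH 7.4, 23 °C. Current given as percent of agonist-alone response. Doubling concentration is the concentration giving 2-fold response; reported as […] log. 6–19 oocytes from 2–3 frogs.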
Background: Two-electrode voltage clamp is typically applied to oocytes expressing channels or transporters.

For data set [4], the target named is Glutamate NMDA receptor; Grin1/Grin2a (Rattus norvegicus, UniProt P35439+Q00959). Kind of data set: Positive allosteric modulation of recombinant rat GluN1a/GluN2A receptor expressed in Xenopus laevis oocytes assessed as increase in glycine/L-glutamate-induced channel current at 10 to 30 uM by two-electrode voltage clamp method relative to control. The class given is cell-based. In a few lines: (§1)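 TEVC at −40 mV, 23 °C, in 90 NaCl/1 KCl/0.5 BaCl/0.005 EDTA/10 HEPES (mM), pH 7.4. Oocytes expressed rat GluN1/GluN2A or GluN1/GluN2B. […] Some GluN2A oocytes were BAPTA-loaded. 4–17 oocytes from 1–3 frogs.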
Sequence of Glutamate NMDA receptor; Grin1/Grin2a (Q00959 whole entry, other chains not shown): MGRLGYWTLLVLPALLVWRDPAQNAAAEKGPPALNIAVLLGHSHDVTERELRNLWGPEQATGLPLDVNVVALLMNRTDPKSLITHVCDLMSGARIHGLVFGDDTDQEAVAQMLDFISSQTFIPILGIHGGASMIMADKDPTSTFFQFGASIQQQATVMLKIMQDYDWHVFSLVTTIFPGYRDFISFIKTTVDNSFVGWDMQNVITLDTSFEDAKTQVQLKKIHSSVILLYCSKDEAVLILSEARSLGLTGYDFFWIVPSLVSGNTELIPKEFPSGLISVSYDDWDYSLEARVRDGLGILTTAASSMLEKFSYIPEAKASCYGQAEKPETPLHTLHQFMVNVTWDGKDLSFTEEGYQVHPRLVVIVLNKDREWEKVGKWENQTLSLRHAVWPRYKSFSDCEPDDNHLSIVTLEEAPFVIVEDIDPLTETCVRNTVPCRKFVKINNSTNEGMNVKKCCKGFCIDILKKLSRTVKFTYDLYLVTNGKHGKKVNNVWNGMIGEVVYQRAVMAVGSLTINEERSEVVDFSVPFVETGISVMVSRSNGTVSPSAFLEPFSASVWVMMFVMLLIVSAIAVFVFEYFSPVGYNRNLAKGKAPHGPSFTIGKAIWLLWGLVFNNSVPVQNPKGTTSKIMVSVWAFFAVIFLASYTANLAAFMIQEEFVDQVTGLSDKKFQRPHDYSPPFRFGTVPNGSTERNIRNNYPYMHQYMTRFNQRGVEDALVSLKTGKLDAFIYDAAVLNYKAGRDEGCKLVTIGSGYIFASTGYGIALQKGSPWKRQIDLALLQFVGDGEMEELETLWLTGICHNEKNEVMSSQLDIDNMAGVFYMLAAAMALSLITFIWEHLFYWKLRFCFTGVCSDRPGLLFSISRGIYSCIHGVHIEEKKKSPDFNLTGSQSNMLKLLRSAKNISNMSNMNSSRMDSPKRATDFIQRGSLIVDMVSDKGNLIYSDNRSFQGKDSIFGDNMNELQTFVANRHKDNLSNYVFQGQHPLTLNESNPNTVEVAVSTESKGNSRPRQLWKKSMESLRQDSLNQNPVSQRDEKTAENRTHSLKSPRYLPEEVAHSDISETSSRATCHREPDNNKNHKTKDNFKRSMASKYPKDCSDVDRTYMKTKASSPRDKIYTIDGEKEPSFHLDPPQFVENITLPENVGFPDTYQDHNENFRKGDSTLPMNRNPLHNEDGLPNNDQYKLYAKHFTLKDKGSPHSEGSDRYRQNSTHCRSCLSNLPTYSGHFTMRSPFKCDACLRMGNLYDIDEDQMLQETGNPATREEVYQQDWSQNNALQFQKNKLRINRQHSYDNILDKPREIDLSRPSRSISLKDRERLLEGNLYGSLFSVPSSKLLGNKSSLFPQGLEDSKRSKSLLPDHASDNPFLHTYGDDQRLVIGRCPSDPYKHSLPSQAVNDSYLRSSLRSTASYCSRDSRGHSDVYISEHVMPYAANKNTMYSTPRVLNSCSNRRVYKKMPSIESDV

Data set [5] is described as follows: Drug level in C57Bl/6 mouse brain at 10 mg/kg, ip measured at 0.25 hrs by LC/MS/MS analysis. The class given is ADME, organism-based. The settings on record: read-out: Drug uptake. In a few lines:
(§2)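 Fed male mice, 6–8 weeks old, n = 15, 3 per time point. Dosed ip at 10 mg/kg (1 mg/mL) in 50% PEG400/water. […] Brain homogenized 1:4 in water. Samples acetonitrile-precipitated and quantified by LC-MS/MS with verapamil as internal standard.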

Data set [6] in a line: Cmax in C57Bl/6 mouse at 10 mg/kg, ip by LC/MS/MS analysis. The class given is ADME, organism-based. More on the design: dose 10 mg/kg, route intraperitoneal. As to conditions: in vivo; call rule not given here. In a few lines:
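Male fed C57BL/6 mice, 6–8 weeks, given 10 mg/kg i.p. (1 mg/mL, 10 mL/kg) in 50% PEG400/water. […] Samples protein-precipitated with acetonitrile, brain homogenised 1:4 in water, quantified by LC-MS/MS with verapamil internal standard.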

Data set [7] has as its target Ionotropic glutamate receptor NMDA 1/2D (Rattus norvegicus) (UniProt P35439+Q62645). Kind of data set: Positive allosteric modulation of recombinant rat GluN1a/GluN2D receptor expressed in Xenopus laevis oocytes assessed as increase in glycine/L-glutamate-induced channel current at 30 uM by two-electrode voltage clamp method relative to control. The class given is cell-based. In a few lines: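 Oocytes expressing rat GluN1/GluN2C or GluN2D, held at −40 mV in HEPES-buffered Ba2+ solution, pH 7.4, 23 °C. […] Current given as percent of agonist-alone response. […] Doubling concentration is the concentration giving 2-fold response; reported as […] log. 6–19 oocytes from 2–3 frogs.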

Data set [8] in a line: Half life in C57Bl/6 mouse at 10 mg/kg, ip by LC/MS/MS analysis. The settings on record: in vivo. Format: ADME, organism-based. In short, it runs like this: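 Male, fed C57BL/6 mice (6–8 weeks) got a single i.p. dose of 10 mg/kg (1 mg/mL) in 50% PEG400/water. […] Brain was homogenized 1:4 in water. Samples were acetonitrile-precipitated and measured by LC-MS/MS against a verapamil internal standard. Brain:plasma was reported from AUClast.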

Data set [9] can be described thus: Drug level in C57Bl/6 mouse plasma at 10 mg/kg, ip measured at 0.25 hrs by LC/MS/MS analysis. Format: ADME, organism-based. In a few lines: as §2
Data set [10] has as its target Glutamate NMDA receptor; Grin1/Grin2b (Rattus norvegicus, UniProt P35439+Q00960). The data set can be described thus: Positive allosteric modulation of recombinant rat GluN1a/GluN2B receptor expressed in Xenopus laevis oocytes assessed as increase in glycine/L-glutamate-induced channel current at 10 to 30 uM by two-electrode voltage clamp method relative to control. Format: cell-based. In short, it runs like this:
as §1

Data set [11] addresses Glutamate NMDA receptor; Grin1/Grin2c (Rattus norvegicus, UniProt P35439+Q00961).
Data set [12] concerns the target Ionotropic glutamate receptor NMDA 1/2D (Rattus norvegicus, UniProt P35439+Q62645).
Data set [13] can be described thus: Fraction unbound in rat plasma at 1 uM measured after 60 mins by equilibrium dialysis based LC/MS/MS analysis. Format: ADME, cell-free.
A short description of data set [14]: Ratio of drug level in brain to plasma in C57Bl/6 mouse at 20 mg/kg, ip by LC/MS/MS analysis. The settings on record: read-out: BPR. Format: ADME, organism-based.
A short description of data set [15]: Cmax in C57Bl/6 mouse at 20 mg/kg, ip by LC/MS/MS analysis. The class given is ADME, organism-based. The arrangement: dose 20 mg/kg, route intraperitoneal. The settings on record: in vivo.
Data set [16] can be described thus: Half life in C57Bl/6 mouse at 20 mg/kg, ip by LC/MS/MS analysis. Format: ADME, organism-based. The settings on record: in vivo.

Sequence of Glutamate NMDA receptor; Grin1/Grin2b (Q00960 whole entry, other chains not shown): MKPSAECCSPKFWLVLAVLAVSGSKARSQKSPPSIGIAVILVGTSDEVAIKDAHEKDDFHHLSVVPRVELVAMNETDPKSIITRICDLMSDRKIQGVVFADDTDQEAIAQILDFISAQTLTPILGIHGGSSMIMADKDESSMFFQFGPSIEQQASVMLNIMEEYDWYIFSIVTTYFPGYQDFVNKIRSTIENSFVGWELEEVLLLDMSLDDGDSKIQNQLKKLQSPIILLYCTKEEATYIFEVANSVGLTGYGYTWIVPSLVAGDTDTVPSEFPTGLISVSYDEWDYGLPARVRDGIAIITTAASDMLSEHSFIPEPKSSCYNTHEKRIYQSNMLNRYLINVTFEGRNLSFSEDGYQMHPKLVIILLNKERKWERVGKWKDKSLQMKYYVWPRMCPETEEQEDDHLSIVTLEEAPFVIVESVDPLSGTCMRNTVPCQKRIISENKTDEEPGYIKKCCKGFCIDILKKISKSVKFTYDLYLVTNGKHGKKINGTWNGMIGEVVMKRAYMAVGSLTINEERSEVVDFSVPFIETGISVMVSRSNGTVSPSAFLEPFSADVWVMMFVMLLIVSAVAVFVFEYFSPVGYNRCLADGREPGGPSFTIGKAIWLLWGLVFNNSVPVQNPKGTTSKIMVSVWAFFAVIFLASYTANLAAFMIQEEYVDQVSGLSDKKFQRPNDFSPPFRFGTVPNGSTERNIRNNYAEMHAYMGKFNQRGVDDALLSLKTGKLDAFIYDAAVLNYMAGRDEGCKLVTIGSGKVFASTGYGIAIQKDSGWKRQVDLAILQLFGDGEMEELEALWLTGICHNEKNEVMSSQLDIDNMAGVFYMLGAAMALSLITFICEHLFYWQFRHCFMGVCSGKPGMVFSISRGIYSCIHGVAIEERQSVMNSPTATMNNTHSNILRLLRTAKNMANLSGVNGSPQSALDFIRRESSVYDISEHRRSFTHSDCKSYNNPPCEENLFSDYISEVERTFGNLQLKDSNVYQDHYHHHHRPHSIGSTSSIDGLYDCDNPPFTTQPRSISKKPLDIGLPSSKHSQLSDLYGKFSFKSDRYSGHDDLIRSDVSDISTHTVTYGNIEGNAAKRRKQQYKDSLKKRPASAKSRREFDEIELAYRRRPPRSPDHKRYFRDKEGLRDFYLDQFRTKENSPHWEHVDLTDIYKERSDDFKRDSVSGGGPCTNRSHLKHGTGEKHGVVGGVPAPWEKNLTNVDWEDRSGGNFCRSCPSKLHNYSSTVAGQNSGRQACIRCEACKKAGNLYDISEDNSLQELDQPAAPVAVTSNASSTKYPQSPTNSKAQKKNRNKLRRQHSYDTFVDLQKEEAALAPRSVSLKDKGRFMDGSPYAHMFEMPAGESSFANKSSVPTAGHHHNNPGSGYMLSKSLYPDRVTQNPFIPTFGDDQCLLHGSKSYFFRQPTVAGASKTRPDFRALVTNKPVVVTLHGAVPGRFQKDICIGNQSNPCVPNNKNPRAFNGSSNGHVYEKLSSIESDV

Usually kinetic solubility stands for solubility judged after dilution from a stock solution rather than from solid. By Cmax is commonly meant the peak of the concentration-time curve. The term EC50 denotes the concentration giving half of the maximal effect. Low values mean a more potent agent, high ones a less potent agent. For `COc1ccc(OCC2c3cccn3CC(=O)N2Cc2cccc(F)c2)cc1` (centres undefined), the solubility (kinetic) at 0.5 h in data set [1] amounted to 74 µM (≈ 28.2 µg/mL). Besides, in data set [2], the fraction unbound at 1 h, 1 µM was 0.013. For the same molecule, the %max in data set [3] and in data set [7] was 350% throughout. Further, the Activity result in [4] and in data set [10] was “Not Active” throughout. The concentration at 0.25 h in data set [5] was 2.5 µM; in data set [9], 1.83 µM. Also, the Cmax in data set [6] was 1.83 µM. Moreover, the t1/2 in data set [8] was 1.07 h. In addition, the EC50 in [11] and in data set [12] was 3.16 µM throughout.
What is called half-life is how long it takes for the measured level to halve. `COc1ccc(OCC2c3cc(OC)c(OC)cc3CCN2C(=O)c2cccc(Cl)c2)cc1` (centres undefined): the fraction unbound at 1 h, 1 µM is < 0.0001 in data set [13] and < 0.001 in [2]. Further, in data set [14], the Kp amounted to 6.7. Also, the %max came out at 230% in data set [3] and 220% in data set [7]. In addition, the Cmax in [15] was 2.16 µM. In addition, in data set [16], the half-life is 1.35 h.
